According to ChEMBL document CHEMBL1143581, “Cationic chalcone antibiotics. Design, synthesis, and mechanism of action” (2005):
In brackets after ≈: the same amount, converted by molar mass. Activity calls are given as the source filed them. No cut-off for these calls is given here.

Columns and labels:
[1] = tested on: Enterococcus faecium; experiment: Minimum inhibitory concentration against Enterococcus faecium 17501 (vancomycin-resistant clinical isolate); assay type: functional
[2] = tested on: Enterococcus faecium; experiment: Minimum inhibitory concentration against Enterococcus faecium […]; assay type: functional
[3] = tested on: Escherichia coli; experiment: Minimum inhibitory concentration against Escherichia coli ATCC 25922; assay type: functional
How it was run: (§1)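 Broth microdilution per NCCLS in Mueller-Hinton medium, run in triplicate, with an added uninoculated compound dilution series in case of precipitation. MIC read as the lowest concentration preventing visible growth; reported values are the mean of three experiments.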

[4] = tested on: Staphylococcus aureus; experiment: Minimum inhibitory concentration against Staphylococcus aureus ATCC 33591 (resistant to methicillin); assay type: functional
[5] = tested on: Escherichia coli; experiment: (§2) Minimum inhibitory concentration against Escherichia coli ATCC 25922; NA=not active; assay type: functional, organism-based; how it was run: as §1
[6] = Percent lysis of human erythrocytes after exposed to test compound was measured as hemolysis; assay type: functional
[7] = tested on: Staphylococcus aureus; experiment: Effect on bacterial membrane integrity was determined by using SYTO9 green fluorescent […]; assay type: functional, Bacteria
How it was run: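 Incubated 15 min at 37 °C with agitation, then resuspended to OD600 ~0.4 and stained with BacLight (SYTO-9/propidium iodide) 15 min dark. Excitation 485 nm, emission 530/630 nm; green/red ratio normalized to untreated control.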

[8] = tested on: Escherichia coli; experiment: as §2; assay type: functional, organism-based; remark: listed apart in the source
[9] = tested on: Staphylococcus aureus; experiment: Minimum inhibitory concentration against Staphylococcus aureus ATCC 33591 (resistant to methicillin); NA=not active; assay type: functional, organism-based
[10] = tested on: Enterococcus faecium; experiment: Minimum inhibitory concentration against Enterococcus faecium 17501 (vancomycin-resistant clinical isolate); NA=not active; assay type: functional, organism-based
[11] = tested on: Enterococcus faecium; experiment: Minimum inhibitory concentration against Enterococcus faecium […]; NA=not active; assay type: functional, organism-based; how it was run: as §1

| SMILES | MIC [1] [µM] | MIC [2] [µM] | MIC [4] [µM] | also measured |
| --- | --- | --- | --- | --- |
| CN(C)CCNc1cccc(C(=O)/C=C/c2cc(-c3ccccc3)cc(N3CCN(C)CC3)c2)c1 | 40 (≈ 18.7 µg/mL) | 40 (≈ 18.7 µg/mL) | 20 (≈ 9.37 µg/mL) | MIC [3]: 75 µM (≈ 35.1 µg/mL) |
| COc1ccc(C(=O)/C=C/c2cc(-c3ccccc3)ccc2OCCN(C)C)c(F)c1 | 10 (≈ 4.19 µg/mL) | 10 (≈ 4.19 µg/mL) | 5 (≈ 2.1 µg/mL) |  |
| Cc1cc(C)cc(-c2ccc(OCCN(C)C)c(/C=C/C(=O)c3ccc(CN(C)C)cc3)c2)c1 | 10 (≈ 4.57 µg/mL) | 20 (≈ 9.13 µg/mL) | 5 (≈ 2.28 µg/mL) | MIC [3]: 20 µM (≈ 9.13 µg/mL) |
| Cc1cc(C)cc(-c2ccc(OCCN(C)C)c(/C=C/C(=O)c3ccccc3N)c2)c1 | 5 (≈ 2.07 µg/mL) | 10 (≈ 4.15 µg/mL) | 5 (≈ 2.07 µg/mL) | MIC [5]: inactive |
| COc1ccc(C(=O)/C=C/c2cc(-c3ccccc3OC)ccc2OCCN(C)C)c(F)c1 | 10 (≈ 4.5 µg/mL) | 10 (≈ 4.5 µg/mL) | 10 (≈ 4.5 µg/mL) |  |
| CN(C)CCNc1cccc(C(=O)/C=C/c2ccc(-c3ccccc3)cc2N2CCN(C)CC2)c1 | 40 (≈ 18.7 µg/mL) | 40 (≈ 18.7 µg/mL) | 20 (≈ 9.37 µg/mL) | MIC [3]: 40 µM (≈ 18.7 µg/mL) |
| CN(C)CCNc1ccc(C(=O)/C=C/c2cccc(Oc3ccccc3)c2)cc1 | 20 (≈ 7.73 µg/mL) | 5 (≈ 1.93 µg/mL) | 20 (≈ 7.73 µg/mL) |  |
| COc1ccc(C(=O)/C=C/c2cc(-c3cccc(C(F)(F)F)c3)ccc2N2CCN(C)CC2)c(F)c1 | 5 (≈ 2.49 µg/mL) | 10 (≈ 4.99 µg/mL) | 5 (≈ 2.49 µg/mL) |  |
| C=CC(C)(C)c1cc(/C=C/C(=O)c2ccc(O)cc2)c(OC)cc1O [LICOAGROCHACONE A] | 40 (≈ 13.5 µg/mL) | 75 (≈ 25.4 µg/mL) | 40 (≈ 13.5 µg/mL) | Hemolysis [6]: 100%; Membrane integrity [7]: 0% |
| CN(C)CCNc1ccccc1C(=O)/C=C/c1ccc(Cl)cc1Cl | 40 (≈ 14.5 µg/mL) | 75 (≈ 27.2 µg/mL) | 40 (≈ 14.5 µg/mL) |  |
| COc1ccc(C(=O)/C=C/c2cc(-c3ccccc3OC)ccc2N2CCCN(C)CC2)c(F)c1 | 10 (≈ 4.75 µg/mL) | 20 (≈ 9.49 µg/mL) | 10 (≈ 4.75 µg/mL) |  |
| Cc1cc(C)cc(-c2ccc(OCCN(C)C)c(/C=C/C(=O)c3cccc(NCCN(C)C)c3)c2)c1 | 10 (≈ 4.86 µg/mL) | 10 (≈ 4.86 µg/mL) | 5 (≈ 2.43 µg/mL) | MIC [3]: 20 µM (≈ 9.71 µg/mL) |
| CN(C)CCNc1cccc(C(=O)/C=C/c2ccc(N3CCN(C)CC3)c(-c3ccccc3)c2)c1 | 75 (≈ 35.1 µg/mL) | 150 (≈ 70.3 µg/mL) | 75 (≈ 35.1 µg/mL) | MIC [8]: inactive |
| COc1ccc(C(=O)/C=C/c2cc(-c3cccnc3)ccc2N2CCN(C)CC2)c(F)c1 | 75 (≈ 32.4 µg/mL) | 75 (≈ 32.4 µg/mL) | 75 (≈ 32.4 µg/mL) |  |
| COc1ccc(C(=O)/C=C/c2cc(-c3ccccc3)ccc2CN(C)C)c(F)c1 | 150 (≈ 58.4 µg/mL) | 150 (≈ 58.4 µg/mL) | 150 (≈ 58.4 µg/mL) |  |
| COc1ccc(C(=O)/C=C/c2cc(-c3cc(C)cc(C)c3)ccc2OCC[N+](C)(C)C)c(C[N+](C)(C)C)c1 |  |  | 10 |  |
| COc1ccc(C(=O)/C=C/c2cc(C(C)(C)C)ccc2OCCN(C)C)c(F)c1 | 20 (≈ 7.99 µg/mL) | 20 (≈ 7.99 µg/mL) | 10 (≈ 4 µg/mL) |  |
| COc1ccc(C(=O)/C=C/c2cc(-c3ccccc3C(F)(F)F)ccc2N2CCN(C)CC2)c(F)c1 | 10 (≈ 4.99 µg/mL) | 20 (≈ 9.97 µg/mL) | 5 (≈ 2.49 µg/mL) |  |
| Cc1cc(C)cc(-c2ccc(OCCN(C)C)c(/C=C/C(=O)c3ccc(NCCN(C)C)cc3)c2)c1 | 10 (≈ 4.86 µg/mL) | 20 (≈ 9.71 µg/mL) | 10 (≈ 4.86 µg/mL) | MIC [3]: 20 µM (≈ 9.71 µg/mL) |
| Cc1cc(C)cc(-c2ccc(N3CCN(C)CC3)c(/C=C/C(=O)c3cccc(NCCN(C)C)c3)c2)c1 | 5 (≈ 2.48 µg/mL) | 5 (≈ 2.48 µg/mL) | 5 (≈ 2.48 µg/mL) | MIC [3]: 10 µM (≈ 4.97 µg/mL) |
| CN(C)CCNc1ccc(C(=O)/C=C/c2ccc(Oc3ccccc3)cc2)cc1 | 20 (≈ 7.73 µg/mL) | 5 (≈ 1.93 µg/mL) | 20 (≈ 7.73 µg/mL) |  |
| COc1ccc(C(=O)/C=C/c2cc(-c3ccccc3OC)ccc2N2CCN(C(C)=O)CC2)c(F)c1 |  |  |  | MIC [9]: inactive; MIC [10]: inactive; MIC [11]: inactive |
| Cc1cc(C)cc(-c2ccc(N(C)CCN(C)C)c(/C=C/C(=O)c3cccc(NCCN(C)C)c3)c2)c1 | 10 (≈ 4.99 µg/mL) | 10 (≈ 4.99 µg/mL) | 10 (≈ 4.99 µg/mL) | MIC [3]: 20 µM (≈ 9.97 µg/mL) |
| Cc1cc(C)cc(-c2ccc(OCCN(C)C)c(/C=C/C(=O)c3ccccc3CN(C)C)c2)c1 | 10 (≈ 4.57 µg/mL) | 5 (≈ 2.28 µg/mL) | 10 (≈ 4.57 µg/mL) | MIC [3]: 75 µM (≈ 34.2 µg/mL) |
| CCCCN(CCCC)c1ccc(/C=C/C(=O)c2ccc(NCCN(C)C)cc2)cc1 | 10 (≈ 4.22 µg/mL) | 10 (≈ 4.22 µg/mL) | 10 (≈ 4.22 µg/mL) |  |
| Cc1cc(C)cc(-c2ccc(OCCN(C)C)c(/C=C/C(=O)c3ccc(N)cc3)c2)c1 | 10 (≈ 4.15 µg/mL) | 20 (≈ 8.29 µg/mL) | 10 (≈ 4.15 µg/mL) | MIC [8]: inactive |
| COc1ccc(C(=O)/C=C/c2cc(C)ccc2OCCN(C)C)c(F)c1 | 150 (≈ 53.6 µg/mL) | 150 (≈ 53.6 µg/mL) | 75 (≈ 26.8 µg/mL) |  |
